From PubChem BioAssay
Most compounds without a hit are left out; they make up all but 3.5% or so of the library.
MrgX1 PAM – positive allosteric modulators of MrgX1, primary screen, HEK293 cells, Fluo-4 calcium flux; Mas-related G-protein coupled receptor member X1 (Homo sapiens), Q96LB2; FDSS; hits give high values; B-score at 10 µM; hit rate 0.63% among 310,000; AID 588675, 2011;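 active = plate-corrected calcium response at least 3 library SD above typical, normal starting fluorescence, not activating the receptor alone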;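 note: compound read alongside a low EC10 to EC30 dose of BAM8-22 agonist; peak minus trough fluorescence over baseline measured at the second addition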
Target sequence (Q96LB2 whole entry, looked up): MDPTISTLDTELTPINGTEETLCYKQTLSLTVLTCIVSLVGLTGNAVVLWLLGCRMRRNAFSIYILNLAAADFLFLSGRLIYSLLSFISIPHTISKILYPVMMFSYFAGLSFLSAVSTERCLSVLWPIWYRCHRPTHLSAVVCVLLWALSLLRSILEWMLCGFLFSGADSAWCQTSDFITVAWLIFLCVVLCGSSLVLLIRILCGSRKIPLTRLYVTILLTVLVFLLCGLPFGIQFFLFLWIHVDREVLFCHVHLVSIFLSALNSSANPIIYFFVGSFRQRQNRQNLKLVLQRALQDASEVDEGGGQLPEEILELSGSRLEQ
MrgX1 antagonist – antagonists of human MrgX1 receptor, primary screen, HEK293 cells, Fluo-4 calcium flux | Mas-related G-protein coupled receptor member X1 (Homo sapiens), Q96LB2 | BAM8-22 antagonism; hits give low values | B-score at 10 µM | hit rate 1.3% among 310,000 | AID 588676, 2011;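 active = calcium-response B-score plate-corrected more than 3 library SD below zero, starting fluorescence within 5 deviations, no agonist response on first addition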;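 note: peak minus trough fluorescence over baseline after final BAM8-22 challenge near maximal dose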
RGS4 inh – RGS4 inhibitors, primary screen, cell-based, HEK293 M3R inducible RGS4, calcium flux. B-score at 10 µM. Regulator of G-protein signaling 4 (Homo sapiens), P49798. AID 463165, 2010. hit rate 0.45% among 310,000. Fluo-4 calcium flux; hits give high values; triggered by carbachol at its EC20;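 active = B-score, a plate-corrected calcium signal, over three deviations above library mean, with baseline fluorescence within five deviations of library mean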;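 note: RGS4 expression induced by doxycycline in cells with stable M3 receptor; B-score is computed from the integrated fluorescence ratio over baseline after carbachol; higher B-score means a larger calcium signal and so more RGS4 inhibition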
Target sequence (P49798 whole entry, looked up): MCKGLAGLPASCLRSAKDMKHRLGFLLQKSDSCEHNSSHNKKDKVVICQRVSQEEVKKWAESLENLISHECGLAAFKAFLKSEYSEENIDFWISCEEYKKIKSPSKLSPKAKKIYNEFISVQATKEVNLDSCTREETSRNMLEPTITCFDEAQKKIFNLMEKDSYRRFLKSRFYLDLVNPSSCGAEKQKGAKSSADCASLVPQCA
MrgX1 agonist – agonists of human MrgX1 receptor, primary screen, HEK293 cells, Fluo-4 calcium flux. Fluo-4 calcium fluorescence, agonist mode; hits give high values. B-score at 10 µM. hit rate 0.44% among 310,000. AID 588627, 2011;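 active = calcium response B-score plate-corrected fluorescence ratio at least 3 library SD, with starting fluorescence B-score inside 5 SD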
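Test system: HEK293 cells stably expressing human MrgX1 receptor; amount: 15,000 cells per well; doses: compound delivered in addition one of three; times: overnight plating before 1 h dye loading; detection: Fluo-4 NW calcium-flux fluorescence, kinetic read; read-out basis: B-scored fluorescence response ratio; controls: positive and negative controls per plate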
RGS4 act – RGS4 potentiators or activators, primary screen, cell-based, HEK293 M3R inducible RGS4, calcium flux | carbachol calcium flux Fluo4; hits give low values | B-score at 10 µM | hit rate 0.92% among 310,000;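 active = B-score of the integrated calcium signal more than 4 SD below the library mean, with starting fluorescence not abnormally high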;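 note: negative B-score means reduced calcium response which marks RGS4 activation or potentiation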
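Test system: HEK293 cells with stable M3R and inducible RGS4; also added: carbachol at ECmax as muscarinic agonist stimulus; schedule: dye loading 30 min 37 °C, buffer rest 30 min RT; technique: kinetic calcium fluorescence imaging with Fluo4-AM dye, 2 µM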
Of the large screens only hits and unclear results are named; the others gave an inactive call.

Cc1nn(CCCC(=O)NCc2ccc(F)cc2)c(=O)c2nccn12	MrgX1 antagonist -5.52
O=C(Nc1ccccc1Cc1ccccc1)c1oc2ccccc2c1COc1ccccc1	MrgX1 antagonist -5.48
CCOc1ccc(NS(=O)(=O)c2ccc(C(=O)NCCN3CCOCC3)cc2)cc1	none
CN(C(=O)C1CCCC1)C1CCS(=O)(=O)C1 (centres undefined)	none
CN(C)c1ccc(C2C=C(c3ccc(Cl)cc3OC(F)F)Nc3ncnn32)cc1 (centres undefined)	MrgX1 agonist 40
Cc1ccccc1C(=O)OC1CCCN(C)C1 (centres undefined)	none
CC(C)C(C(=O)O)N1C(=O)/C(=C/C=C/c2ccco2)SC1=S (centres undefined)	MrgX1 antagonist -5.3
O=C(/C=C/c1ccc(OC2CSC2)cc1)c1ccccc1	RGS4 act -7.53
CCc1cccc(C)c1NC(=S)N(CCN(C)C)C(C)c1ccco1 (centres undefined)	none
Oc1c(Cl)cc(Cl)cc1Sc1cc(Cl)cc(Cl)c1O	MrgX1 agonist 30
COc1ccccc1NS(=O)(=O)c1cccc2nsnc12	none
O=C(Nc1nnc(-c2cccs2)o1)c1ccc(S(=O)(=O)N2CCOCC2)cc1	none
CCCCOc1ccc(/C=C2/Sc3ccccc3C2=O)cc1	none
CC(=O)Nc1ccc(NC(=O)C(C)OC(=O)CCCOc2ccc(Cl)cc2C)cc1 (centres undefined)	MrgX1 antagonist -7.84
Cc1noc(C)c1C(=O)NC(C)c1ccc(Cl)cc1Cl (centres undefined)	none
N#C/C(=C/c1ccc(C(=O)O)cc1)C(=O)Nc1ccccc1	none
Cc1c(C)c2ccc(OCC(=O)N3CCN(C(=O)C4COc5ccccc5O4)CC3)cc2oc1=O (centres undefined)	RGS4 act -7.25
CCOC(=O)COc1nc(-c2ccc(C)cc2)cc(-c2ccco2)c1C#N	none
CCN(CCn1cccn1)C(=O)CC1C(=O)NCCN1Cc1ccc(F)cc1 (centres undefined)	MrgX1 agonist 29
C[C@]12C(=O)N(c3ccc(C(F)(F)F)cc3)C(=O)N1[C@@H]1c3ccccc3OC[C@@H]1[C@H]2c1ccccc1	none
Cc1ccc(O)c(NC(=O)c2noc3c2CCc2ccccc2-3)c1	none
CCC(Oc1ccc2c(=O)c(-c3ccccc3OC)coc2c1)C(=O)OCc1ccccc1 (centres undefined)	RGS4 act -7.61
COc1ccc(-c2csc(NC(CO)c3nc4ccccc4n3CCCO)n2)cc1 (centres undefined)	none
CCS(=O)(=O)c1ccc(O)c(NC(=O)Nc2cccc3ccccc23)c1	none
CC(C)(C)C(=O)NC(=S)NNC(=O)c1ccc(Cl)cc1Cl	RGS4 act -7.01
CN(C)CC/C=C1/c2ccccc2CS(=O)(=O)c2ccccc21	none
O=C(NC1CCCC1)C(c1cccnc1)N(C(=O)c1ccco1)c1ccc(F)cc1 (centres undefined)	none
Cc1ccc(SCc2[nH]nc3c2C2(CCSCC2)C(C#N)=C(N)O3)cc1	none
COc1ccc(/C(O)=C/C(=O)C(=O)NNC(=O)C(O)(c2ccccc2)c2ccccc2)cc1	MrgX1 antagonist -4.76
COC(=O)c1ccccc1NC(=O)C1CCN(c2ncnc3c2nc2n3CCCCC2)CC1	none
C/C(CCc1oc2ccccc2c1-c1ccc(C)o1)=N/O	MrgX1 agonist 28.3
CC(C)(CN1CCOCC1)NS(=O)(=O)c1ccccc1	none
Cc1ccc(-c2c[n+](CC(=O)N3c4ccccc4Sc4ccccc43)c3n2CCC3)cc1	RGS4 act -8.89
COCCN(CCOC)c1nc(-c2ccc(Cl)cc2)nc2ccccc12	RGS4 act -7.3
O=C(/C=C\c1ccccc1)Nc1nccs1	none
O=C1CC(c2ccco2)CC(O)=C1C=NCC1CCNCC1 (centres undefined)	RGS4 act -7.8
C[N+](C)(C)CCOC(=O)C1(c2ccccc2)CCCC1	RGS4 act -8.2
O=C1NC(=S)N(C(=O)c2ccc(F)cc2)/C1=C/c1ccccc1	MrgX1 antagonist -5.5
S=C(Nc1ccccc1Cl)N(Cc1ccccc1)Cc1ccccn1	none
CCN(CC)CCOc1c(Br)ccc2c1sc1nc3n(c(=O)c12)CCC3	none
Cc1nc(NCCc2ccc(F)cc2)c(C#N)c(C)c1[N+](=O)[O-]	MrgX1 agonist 38
Cc1ccc(-c2nc(C(=O)NCC3CCCO3)cc3c2[nH]c2ccccc23)cc1 (centres undefined)	RGS4 act -7
O=C(/C=C/c1cccc([N+](=O)[O-])c1)c1ccco1	MrgX1 agonist 55.6
CCC1CCCCN1CCCNC(=O)c1ccc2c(c1)N(Cc1c(F)cccc1Cl)C(=O)CS2 (centres undefined)	RGS4 act -8.2
Cc1ccc(NC(=O)CSc2ncc3ccccn23)cc1C	RGS4 act -7.5
N=C1/C(=C\c2ccc(OC(=O)c3ccccc3)cc2)C(=O)N=C2SC(N3CCOCC3)=NN12	MrgX1 antagonist -7.9
CC(C)Cc1ccc(C(C)C(N)=Nc2ccc(O)cc2)cc1 (centres undefined)	MrgX1 PAM 9.96
COc1ccc(-c2oc(NC(=O)CSc3ncn[nH]3)c(C#N)c2-c2ccc(OC)cc2)cc1	none
O=C(NCc1ccc2c(c1)OCO2)c1cc([N+](=O)[O-])ccc1N1CCCCC1	RGS4 act -7.37
COC(=O)C1(C(=O)OC)NOC2C(=O)N(c3ccccc3)C(=O)C21 (centres undefined)	MrgX1 antagonist -5.7
Cc1nn(CC(=O)NCCc2ccco2)c(=O)c2nn(-c3ccccc3)c(C)c12	none
CCn1c(SCC(=O)N2CCC(C)CC2)nc2c(c1=O)SC(C)C2 (centres undefined)	none
COc1cc(/C=C2\C(=N)N3N=C(S(=O)(=O)CC(C)C)SC3=NC2=O)ccc1OC(=O)c1ccco1	none
O=C(/C=C/c1ccc([N+](=O)[O-])cc1)OCC(=O)N1c2ccccc2Sc2ccccc21	RGS4 act -8.2
C=CCNC(=O)c1ccc(C2SCC(=O)N2Cc2ccccc2)cc1 (centres undefined)	none
COc1ccc(-c2cnn(C3CCS(=O)(=O)C3)c2N)cc1 (centres undefined)	none
CC(=O)c1cccc(Nc2nc(-c3sc(N)nc3C)cs2)c1	RGS4 act -7.2
Cc1cccc(-n2c(CNC(=O)c3ccc(S(=O)(=O)N(C)C)cc3)nnc2SCC(=O)Nc2ccc(F)cc2)c1	RGS4 act -8.1
COc1ccc(-n2c(SCC(=O)N/N=C/c3ccccc3OCC(=O)O)nc3ccccc3c2=O)cc1	none
CCOc1ccc(S(=O)(=O)N2Cc3ccccc3CC2C(=O)O)cc1 (centres undefined)	none
O=C(NNS(=O)(=O)c1ccc(F)cc1)c1cccc(O)c1	none
